In the assay the target is D(2) dopamine receptor (Rattus norvegicus, UniProt P61169). Kind of assay: Displacement of [3H]raclopride from dopamine D2 receptor in Wistar rat striatal membrane by liquid scintillation counting. The method, boiled down: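 Female Wistar rat striatal membranes were washed at 49,000g and resuspended in Tris-ions buffer, pH 7.4. [3H]-raclopride displacement was read by filtration, cold-buffer washes and scintillation counting. Ki was derived using KD 1,25 nM; 3–6 independent determinations in duplicate, mean SEM.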
Sequence of D(2) dopamine receptor (P61169 whole entry): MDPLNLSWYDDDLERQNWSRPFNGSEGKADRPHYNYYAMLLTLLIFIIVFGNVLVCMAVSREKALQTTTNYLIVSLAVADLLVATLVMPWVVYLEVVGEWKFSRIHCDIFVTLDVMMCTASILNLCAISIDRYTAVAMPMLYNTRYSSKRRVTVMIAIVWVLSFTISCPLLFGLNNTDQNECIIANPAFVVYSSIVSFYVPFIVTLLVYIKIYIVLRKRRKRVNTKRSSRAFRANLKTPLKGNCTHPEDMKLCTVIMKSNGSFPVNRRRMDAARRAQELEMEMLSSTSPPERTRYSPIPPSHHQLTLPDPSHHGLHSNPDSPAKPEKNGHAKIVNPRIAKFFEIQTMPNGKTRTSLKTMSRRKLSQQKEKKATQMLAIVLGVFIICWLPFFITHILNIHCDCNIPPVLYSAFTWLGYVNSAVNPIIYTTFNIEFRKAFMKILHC
For orientation: Loss of bound radioactivity is the signal in a displacement assay; it reports binding, not function.

The text below walks through data of BindingDB's records for doi:10.1016/j.bmc.2009.05.079 (Universidad De Valencia, 2009).

`CCCCC1NCCc2cc(Cl)c(O)cc21` (stereo unspecified) [1-Butyl-6-chloro-7-hydroxy-1,2,3,4-tetrahydroisoquinoline] had an inhibition constant Ki of 76 nM.

Usually Ki stands for a dissociation constant, usually derived from enzyme kinetics or from competition with a known ligand.
